Results as given in ChEMBL document CHEMBL1765048 (J Med Chem, 2011).
Active and inactive are the calls of the source. The calls are words filed in the database; no cut-off is given here.

Key:
[1] = target: T1, D(3) dopamine receptor (Homo sapiens, UniProt P35462); assay: Displacement of [3H]spiperone from wild type human dopamine D3 receptor expressed in HEK293 cells after 60 mins; assay type: cell-based
How it was run: (§1)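 Membranes from HEK293 cells transiently transfected with wild-type or mutant D3 were harvested at 48 h. KD and Bmax were set by [3H]spiperone saturation. Competition at 20-200 μg/mL protein for 1 h at 37 °C, ended by filtration on PEI-soaked GF/B filters, then scintillation counting. Ki by Cheng-Prusoff as mean ± SEM of 3-12 experiments in triplicate.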

[2] = target: D(3) dopamine receptor (Homo sapiens, UniProt P35462, D110E); assay: Displacement of [3H]spiperone from human dopamine D3 receptor D3.32E mutant expressed in HEK293 cells after 60 mins; assay type: cell-based; how it was run: as §1
Sequence of D(3) dopamine receptor (Homo sapiens, UniProt P35462, D110E) (P35462 as listed by the source D110E): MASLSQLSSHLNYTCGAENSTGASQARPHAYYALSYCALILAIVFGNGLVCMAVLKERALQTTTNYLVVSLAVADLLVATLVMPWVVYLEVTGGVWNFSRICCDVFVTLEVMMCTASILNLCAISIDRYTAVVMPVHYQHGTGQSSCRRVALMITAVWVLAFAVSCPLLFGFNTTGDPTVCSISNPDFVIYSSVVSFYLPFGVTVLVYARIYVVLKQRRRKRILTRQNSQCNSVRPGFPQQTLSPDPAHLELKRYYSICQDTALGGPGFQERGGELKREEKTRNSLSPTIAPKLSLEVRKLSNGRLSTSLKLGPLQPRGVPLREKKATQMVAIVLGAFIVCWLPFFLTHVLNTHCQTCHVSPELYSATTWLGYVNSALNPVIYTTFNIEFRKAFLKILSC

[3] = target: D(3) dopamine receptor (Homo sapiens, UniProt P35462, V87F); assay: Displacement of [3H]spiperone from human dopamine D3 receptor V2.61F mutant expressed in HEK293 cells after 60 mins; assay type: cell-based; how it was run: as §1
Sequence of D(3) dopamine receptor (Homo sapiens, UniProt P35462, V87F) (P35462 as listed by the source V87F): as the sequence (P35462 as listed by the source D110E) above, with V87F, E110D counted along it

[4] = target: T1, D(3) dopamine receptor; assay: Displacement of [3H]spiperone from human dopamine D3 receptor S5.42A mutant expressed in HEK293 cells after 60 mins; assay type: cell-based; how it was run: as §1
[5] = target: D(3) dopamine receptor (Homo sapiens, UniProt P35462, S196A); assay: Displacement of [3H]spiperone from human dopamine D3 receptor S5.46A mutant expressed in HEK293 cells after 60 mins; assay type: cell-based; how it was run: as §1
Sequence of D(3) dopamine receptor (Homo sapiens, UniProt P35462, S196A) (P35462 as listed by the source S196A): as the sequence (P35462 as listed by the source D110E) above, with E110D, S196A counted along it

[6] = species: Homo sapiens; assay: Selectivity ratio of Ki for human dopamine D3 receptor V2.61F mutant to Ki for wild type human dopamine D3 receptor
[7] = target: T2, D(2) dopamine receptor (Homo sapiens, UniProt P14416); assay: Displacement of [3H]spiperone from human dopamine D2long receptor expressed in CHO cells after 60 mins; assay type: cell-based
T2 sequence (P14416 whole entry): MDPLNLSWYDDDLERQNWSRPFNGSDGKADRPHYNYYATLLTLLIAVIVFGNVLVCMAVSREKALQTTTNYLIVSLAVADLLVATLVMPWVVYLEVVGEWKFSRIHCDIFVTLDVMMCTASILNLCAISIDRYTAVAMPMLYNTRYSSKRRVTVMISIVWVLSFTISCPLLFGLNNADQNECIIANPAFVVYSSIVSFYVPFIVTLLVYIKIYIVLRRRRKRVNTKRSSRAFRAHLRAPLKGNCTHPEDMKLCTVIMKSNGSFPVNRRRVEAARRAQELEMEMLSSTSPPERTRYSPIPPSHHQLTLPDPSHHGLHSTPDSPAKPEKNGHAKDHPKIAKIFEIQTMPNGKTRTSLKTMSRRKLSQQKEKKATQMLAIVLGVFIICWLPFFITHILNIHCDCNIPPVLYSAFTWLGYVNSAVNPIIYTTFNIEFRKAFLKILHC
How it was run: (§2)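 Incubated 60 min at 37 °C in sodium-free buffer: 50 mM Tris-HCl, 1 mM EDTA, 5 mM MgCl2, 0.1 mM DTT, bacitracin, trypsin inhibitor, pH 7.4. Ki by Cheng-Prusoff; 3-9 experiments in triplicate.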

[8] = target: T1, D(3) dopamine receptor; assay: Displacement of [3H]spiperone from human dopamine D3 receptor expressed in CHO cells after 60 mins; assay type: cell-based; how it was run: as §2
[9] = target: T2, D(2) dopamine receptor; assay: Displacement of [3H]7-OH-DPAT from human dopamine D2long receptor expressed in CHO cells after 60 mins; assay type: cell-based
How it was run: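 CHO membranes stably expressing D2long (200 μg protein/well) incubated with 1.0 nM [3H]7-OH-DPAT for 60 min at 37 °C. […] Ki from Cheng-Prusoff; 3-8 experiments in triplicate.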

[10] = target: T1, D(3) dopamine receptor; assay: Displacement of [3H]7-OH-DPAT from human dopamine D3 receptor expressed in CHO cells after 60 mins; assay type: cell-based
[11] = target: T1, D(3) dopamine receptor; assay: Agonist activity at human dopamine D3 receptor expressed in HEK293 cells co-expressing Galphao1 assessed as incorporation of [35S]GTPgammaS into Galphao1 after 30 mins by scintillation counting; assay type: functional, cell-based
How it was run: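 Membranes from HEK293 cells transiently transfected with D3 plus PTX-insensitive Gαo; expression 1100 fmol/mg. Buffer: 20 mM Hepes, 10 mM MgCl2, 100 mM NaCl, 70 mg/L saponin, pH 7.4. Membranes at 30-50 μg/mL, with compound and 10 μM GDP, preincubated 30 min at 37 °C. Then 0.10 nM [35S]GTPγS added for 30 min at 37 °C. Filtration, scintillation counting.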

[12] = target: T1, D(3) dopamine receptor; assay: Displacement of [3H]spiperone from human dopamine D3 receptor H6.55A mutant expressed in HEK293 cells after 60 mins
[13] = target: D(1A) dopamine receptor (Sus scrofa, UniProt P50130); assay: Displacement of [3H]SCH23390 from dopamine D1 receptor in porcine cerebral cortex after 60 mins; assay type: tissue-based
Sequence of D(1A) dopamine receptor (P50130 whole entry): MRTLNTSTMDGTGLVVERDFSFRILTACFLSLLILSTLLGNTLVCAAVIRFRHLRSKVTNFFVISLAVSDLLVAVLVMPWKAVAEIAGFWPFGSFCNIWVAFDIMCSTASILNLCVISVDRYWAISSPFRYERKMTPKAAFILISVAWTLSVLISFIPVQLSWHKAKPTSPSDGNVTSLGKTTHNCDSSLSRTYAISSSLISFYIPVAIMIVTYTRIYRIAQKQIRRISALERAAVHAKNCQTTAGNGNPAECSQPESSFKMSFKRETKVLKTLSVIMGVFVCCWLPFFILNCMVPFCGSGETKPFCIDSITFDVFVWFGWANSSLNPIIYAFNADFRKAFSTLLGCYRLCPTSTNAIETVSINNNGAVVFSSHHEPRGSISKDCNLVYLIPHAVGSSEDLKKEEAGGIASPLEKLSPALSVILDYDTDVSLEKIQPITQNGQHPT

[14] = target: T2, D(2) dopamine receptor; assay: Displacement of [3H]spiperone from human dopamine D2short receptor expressed in CHO cells after 60 mins; assay type: cell-based; how it was run: as §2
[15] = target: T3, D(4) dopamine receptor (Homo sapiens, UniProt P21917); assay: Displacement of [3H]spiperone from human dopamine D4.4 receptor expressed in CHO cells after 60 mins; assay type: cell-based; how it was run: as §2
T3 sequence (P21917 whole entry): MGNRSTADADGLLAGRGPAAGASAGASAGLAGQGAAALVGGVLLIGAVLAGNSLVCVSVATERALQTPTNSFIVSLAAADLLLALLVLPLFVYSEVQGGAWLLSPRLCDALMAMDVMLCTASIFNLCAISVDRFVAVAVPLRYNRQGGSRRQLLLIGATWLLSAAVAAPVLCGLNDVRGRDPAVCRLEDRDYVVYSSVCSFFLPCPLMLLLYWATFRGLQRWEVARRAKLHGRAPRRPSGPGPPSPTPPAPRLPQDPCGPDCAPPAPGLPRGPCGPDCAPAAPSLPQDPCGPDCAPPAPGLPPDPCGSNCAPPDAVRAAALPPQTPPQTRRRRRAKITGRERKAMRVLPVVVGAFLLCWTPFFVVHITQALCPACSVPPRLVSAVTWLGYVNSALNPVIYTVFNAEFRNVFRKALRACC

[16] = Displacement of [3H]prazosin from adrenergic alpha1 receptor in porcine cerebral cortex after 60 mins; assay type: tissue-based, Sus scrofa
[17] = target: T2, D(2) dopamine receptor; assay: Agonist activity at human dopamine D2long receptor expressed in CHO cells assessed as induction of [3H]thymidine incorporation after 2 hrs
[18] = target: T1, D(3) dopamine receptor; assay: Agonist activity at human dopamine D3 receptor expressed in CHO cells assessed as induction of [3H]thymidine incorporation after 2 hrs; assay type: functional, cell-based
How it was run: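 CHO dhfr- cells stably expressing D3 receptor labeled with 0.02 μCi [3H]thymidine per well (specific activity […]) for 2 h after stimulation with compound. […] Operational model used to estimate τ.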

[19] = target: T2, D(2) dopamine receptor; assay: Agonist activity at human dopamine D2long receptor expressed in HEK293 cells co-expressing Galphao1 assessed as incorporation of [35S]GTPgammaS into Galphao1 after 30 mins by scintillation counting; assay type: functional, cell-based
How it was run: (§3)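 Membranes from HEK293 cells transiently co-transfected with D2long and PTX-insensitive Gαo (receptor 1500 ± 50 fmol/mg), harvested 48 h post-transfection. Buffer: 20 mM Hepes, 10 mM MgCl2, 100 mM NaCl, 70 mg/L saponin, pH 7.4. Membranes (30-50 μg/mL protein), compound and 10 μM GDP preincubated 30 min at 37 °C, then 0.10 nM [35S]GTPγS added for 30 min at 37 °C. Reaction stopped by filtration and bound counts read.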

[20] = target: T2, D(2) dopamine receptor; assay: Agonist activity at human dopamine D2long receptor expressed in HEK293 cells co-expressing Galphai2 assessed as incorporation of [35S]GTPgammaS into Galphai2 after 30 mins by scintillation counting; assay type: functional, cell-based
How it was run: as §3, with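 “PTX-insensitive Gαi2” for “PTX-insensitive Gαo”, “(receptor 4900” for “(receptor 1500”, “± 440” for “± 50”, “at 30” for “at 37”, “for 75” for “for 30”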

[21] = target: T2, D(2) dopamine receptor; assay: Agonist activity at human dopamine D2long receptor expressed in CHO cells assessed as increase of forskolin-induced cAMP accumulation by bioluminescence assay
[22] = target: T2, D(2) dopamine receptor; assay: Antagonist activity at human dopamine D2long receptor expressed in CHO cells assessed as inhibition of forskolin-induced cAMP accumulation by bioluminescence assay; assay type: functional, cell-based
How it was run: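 CHO cells stably expressing D2long, seeded at 5000 cells/well 24 h before assay and washed with PBS. Compounds added with 20 μM forskolin in serum-free medium containing 500 μM IBMX and 100 μM Ro 20-1724, pH 7.4, for 15 min at 25 °C. cAMP read by cAMP-Glo luminescence (PKA kinase reaction, then Kinase-Glo).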

T1 sequence (P35462 whole entry): as the sequence (P35462 as listed by the source D110E) above, with S9G, E110D counted along it

| Compound | Ki [1] [nM] | Ki [2] [nM] | Ki [3] [nM] | Ki [4] [nM] | Ki [5] [nM] | Ratio Ki [6] | Ki [7] [nM] | Ki [8] [nM] | Ki [9] [nM] | Ki [10] [nM] | Ki [12] [nM] | Ki [13] [nM] | Ki [14] [nM] | Ki [15] [nM] | Ki [16] [nM] | also measured |
| --- | --- | --- | --- | --- | --- | --- | --- | --- | --- | --- | --- | --- | --- | --- | --- | --- |
| CCCN(CCCCNC(=O)c1ccc(-c2ccccc2)cc1)[C@@H]1CCn2nccc2C1 | 19 | 1400 | 3700 | 240 | 15 | 190 | 300 | 15 | 49 | 6.3 | 43 |  |  |  |  | EC50 [11]: 51 nM |
| CCCCC(=O)NCCCCN(CCC)C1Cc2ccccc2C1 | 44 |  | 760 |  |  | 17 |  |  |  |  |  |  |  |  |  |  |
| CCCN(CCCCNC(=O)c1ccc(-c2ccccc2)cc1)C1CCn2ncc(Cl)c2C1 (centres undefined) |  |  |  |  |  |  | 100 | 0.59 |  |  |  | 3600 | 43 | 190 | 260 |  |
| CCCN(CCC)[C@@H]1CCn2nccc2C1 |  |  |  |  |  |  | 55000 | 2100 | 57000 | 4300 |  | 68000 | 53000 | 17000 | 2900 |  |
| CCCN(CCC)C1Cc2ccccc2C1 | 230 |  | 350 |  |  | 1.5 |  |  |  |  |  |  |  |  |  |  |
| CCCN(CCCCNC(=O)c1ccc(-c2ccccc2)cc1)[C@H]1CCn2nccc2C1 | 0.076 | 850 | 170 | 2.3 | 0.058 | 2200 | 5.3 | 0.19 | 1 | 0.027 | 0.98 |  |  |  |  | EC50 [17]: 0.51 nM; EC50 [18]: 0.0028 nM; EC50 [19]: 26 nM; EC50 [20]: 370 nM; EC50 [11]: 0.056 nM; EC50 [21]: 110 nM |
| CCCN(CCCCNC(=O)c1ccc(-c2ccccc2)cc1)C1Cc2cccn3ncc(c23)C1 (centres undefined) |  |  |  |  |  |  | 270 | 0.55 |  |  |  | 1800 | 240 | 230 | 86 |  |
| CCCN(CCCCNC(C)=O)C1Cc2ccccc2C1 | 410 |  | 330 |  |  | 0.8 |  |  |  |  |  |  |  |  |  |  |
| COc1ccccc1N1CCN(CCCCNC(=O)c2ccc(-c3ccccc3)cc2)CC1 | 0.9 | 790 | 180 | 2.8 | 0.16 |  |  | 0.22 |  |  | 0.58 | 570 |  | 27 | 5.6 | inhibition [22]: Active |
| CCCN(CCCCNC(=O)c1ccc(-c2ccccc2)cc1)C1CCn2nccc2C1 (racemic) |  |  |  |  |  |  | 150 | 0.71 |  |  |  | 6800 | 77 | 59 | 520 |  |
| CCCN(CCC)[C@H]1CCn2nccc2C1 | 150 | 8100 | 420 | 840 | 45 | 2.8 | 410 | 31 | 4.6 | 14 | 420 | 53000 | 270 | 380 | 5100 |  |
| CCCN(CCCCNC(=O)c1ccc(-c2ccccc2)cc1)C1CCn2ncc(C=O)c2C1 (centres undefined) |  |  |  |  |  |  | 8400 | 39 |  |  |  | 23000 | 4700 | 6300 | 3800 |  |
| CCCN(CCCCNC(=O)c1ccccc1)C1Cc2ccccc2C1 | 2.7 |  | 250 |  |  | 93 |  |  |  |  |  |  |  |  |  |  |
